This passage reports IC50 and Ratio results from ChEMBL document CHEMBL1127617, “Synthesis and biological evaluation of C-3'-modified analogs of 9(R)-dihydrotaxol” (J Med Chem, 1994).

The test system of one assay is HT-29. The assay is described as follows: In vitro cytotoxicity against HT-29 (human colon adenocarcinoma) cell line. The assay is classed as functional, cell-based. The method in brief: (§1)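 Inhibition of cell proliferation measured against untreated cells after 72 h incubation at 37 °C. Read-out by MTT colorimetric microtiter assay. IC50 taken as the agent concentration giving 50% inhibition of proliferation.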

Another assay concerns P388. Briefly: In vitro cytotoxicity against P388 (murine leukemia) cell line. Particulars: Mus musculus. The assay is classed as functional, cell-based. In short, it runs like this: as §1
The test system of the next assay is B16-F10. The assay is described as follows: In vitro cytotoxicity against B16F10 (mouse melanoma) cell line. The assay is classed as functional, cell-based. In short, it runs like this:
as §1

Assay [1] in a line: Compound was tested for the concentration of agent which reduces the supernatant protein concentration (tubulin, 1 mg/mL) by 50%; ED50/ED50taxol. The assay is classed as functional. In short, it runs like this: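 Tubulin assembly assay with tubulin at 1 mg/mL, 15 min at 37 °C. Read-out is protein left in the supernatant. ED50 is the agent concentration that lowers supernatant protein by 50%. Value expressed as a ratio to the ED50 of taxol.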

A further assay relates to A549. The assay is described as follows: In vitro cytotoxicity against A549 (human lung carcinoma) cell line. Format: functional, cell-based. The method in brief: as §1

SMILES strings stand for the structures. ≈ marks a conversion by molar mass, not a printed value. Where only a bound is given, the exact number is not on record here.

The term IC50 denotes the concentration that gives 50% inhibition. For the molecule `CC(=O)O[C@@H]1C2=C(C)[C@@H](OC(=O)[C@H](O)[C@H](COc3ccccc3)NC(=O)c3ccccc3)C[C@@](O)([C@@H](OC(=O)c3ccccc3)[C@@H]3[C@]4(OC(C)=O)CO[C@@H]4C[C@H](O)[C@@]3(C)[C@H]1O)C2(C)C`, the IC50 was 0.039 µg/mL (≈ 0.044 µM) in the assay with HT-29, greater than 0.1 µg/mL in the assay with P388, 0.084 µg/mL (≈ 0.0948 µM) in the assay with B16-F10 and 0.092 µg/mL (≈ 0.104 µM) in the assay on A549. In assay [1], the Ratio was determined as 5.81.
Turning to `CC(=O)O[C@@H]1C2=C(C)[C@@H](OC(=O)[C@H](O)[C@H](CC(C)C)NC(=O)OC(C)(C)C)C[C@@](O)([C@@H](OC(=O)c3ccccc3)[C@@H]3[C@]4(OC(C)=O)CO[C@@H]4C[C@H](O)[C@@]3(C)[C@H]1O)C2(C)C`, the IC50 came to 0.00038 µg/mL (≈ 0.000457 µM) in the assay with HT-29, 0.00036 µg/mL (≈ 0.000433 µM) with P388, 0.0009 µg/mL (≈ 0.00108 µM) in the assay on B16-F10 and 0.00012 µg/mL (≈ 0.000144 µM) in the assay on A549. In assay [1], the Ratio amounted to 0.95.
For `CC(=O)O[C@@H]1C2=C(C)[C@@H](OC(=O)[C@H](O)[C@@H](NC(=O)OC(C)(C)C)[C@H](O)CO)C[C@@](O)([C@@H](OC(=O)c3ccccc3)[C@@H]3[C@]4(OC(C)=O)CO[C@@H]4C[C@H](O)[C@@]3(C)[C@H]1O)C2(C)C`, in that order: greater than 0.1 µg/mL, greater than 0.1 µg/mL, greater than 0.1 µg/mL, greater than 0.1 µg/mL and 2.71.
For `CC[C@H](NC(=O)OC(C)(C)C)[C@@H](O)C(=O)O[C@H]1C[C@@]2(O)[C@@H](OC(=O)c3ccccc3)[C@@H]3[C@]4(OC(C)=O)CO[C@@H]4C[C@H](O)[C@@]3(C)[C@@H](O)[C@H](OC(C)=O)C(=C1C)C2(C)C`, in that order: 0.0014 µg/mL (≈ 0.00174 µM), 0.011 µg/mL (≈ 0.0137 µM), 0.0032 µg/mL (≈ 0.00398 µM), 0.00083 µg/mL (≈ 0.00103 µM) and 0.61.
As for `CC(=O)O[C@@H]1C2=C(C)[C@@H](OC(=O)[C@H](O)[C@@H](NC(=O)OC(C)(C)C)c3ccccc3)C[C@@](O)([C@@H](OC(=O)c3ccccc3)[C@@H]3[C@]4(OC(C)=O)CO[C@@H]4C[C@H](O)[C@@]3(C)[C@H]1O)C2(C)C`, the IC50 in the assay on HT-29 was 0.00016 µg/mL (≈ 0.000188 µM); with P388 it was 0.0025 µg/mL (≈ 0.00293 µM); in the assay with B16-F10 it was 0.0004 µg/mL (≈ 0.00047 µM); in the assay on A549, 0.003 µg/mL (≈ 0.00352 µM). In addition, the Ratio in assay [1] was 0.87.
In the case of `CC(=O)O[C@@H]1C2=C(C)[C@@H](OC(=O)[C@H](O)[C@@H](NC(=O)OC(C)(C)C)C(C)O)C[C@@](O)([C@@H](OC(=O)c3ccccc3)[C@@H]3[C@]4(OC(C)=O)CO[C@@H]4C[C@H](O)[C@@]3(C)[C@H]1O)C2(C)C` (single isomer, unassigned) [listing 1 of 2 here], the IC50 in the assay with HT-29, in the assay with P388, in the assay with B16-F10 and in the assay on A549 was greater than 0.1 µg/mL in each case.
`CC(=O)O[C@@H]1C2=C(C)[C@@H](OC(=O)[C@H](O)[C@@H](NC(=O)OC(C)(C)C)C(C)O)C[C@@](O)([C@@H](OC(=O)c3ccccc3)[C@@H]3[C@]4(OC(C)=O)CO[C@@H]4C[C@H](O)[C@@]3(C)[C@H]1O)C2(C)C` (mixture of isomers): in assay [1], the Ratio stood at 1.2.
`CC(=O)O[C@@H]1C2=C(C)[C@@H](OC(=O)[C@H](O)[C@@H](NC(=O)OC(C)(C)C)[C@H]3COC(C)(C)O3)C[C@@](O)([C@@H](OC(=O)c3ccccc3)[C@@H]3[C@]4(OC(C)=O)CO[C@@H]4C[C@H](O)[C@@]3(C)[C@H]1O)C2(C)C`: the IC50 in the assay with HT-29 is greater than 0.1 µg/mL; with P388, greater than 0.1 µg/mL; with B16-F10, 0.086 µg/mL (≈ 0.0982 µM); with A549 it was greater than 0.1 µg/mL. For the same molecule, the Ratio in assay [1] stood at 7.91.
As to `CC(=O)O[C@@H]1C2=C(C)[C@@H](OC(=O)[C@H](O)[C@H](C)NC(=O)OC(C)(C)C)C[C@@](O)([C@@H](OC(=O)c3ccccc3)[C@@H]3[C@]4(OC(C)=O)CO[C@@H]4C[C@H](O)[C@@]3(C)[C@H]1O)C2(C)C`, the concentration for half-maximal inhibition (IC50) turned out to be 0.0083 µg/mL (≈ 0.0105 µM) in the assay with HT-29, 0.043 µg/mL (≈ 0.0544 µM) in the assay with P388, 0.019 µg/mL (≈ 0.0241 µM) in the assay on B16-F10 and 0.015 µg/mL (≈ 0.019 µM) in the assay with A549. Also, in assay [1], the Ratio was 1.08.
For `C=C[C@H](NC(=O)OC(C)(C)C)[C@@H](O)C(=O)O[C@H]1C[C@@]2(O)[C@@H](OC(=O)c3ccccc3)[C@@H]3[C@]4(OC(C)=O)CO[C@@H]4C[C@H](O)[C@@]3(C)[C@@H](O)[C@H](OC(C)=O)C(=C1C)C2(C)C`, in that order: 0.0018 µg/mL (≈ 0.00224 µM), 0.016 µg/mL (≈ 0.02 µM), 0.0044 µg/mL (≈ 0.00549 µM), 0.0011 µg/mL (≈ 0.00137 µM) and 0.92.
Turning to `CC(=O)O[C@@H]1C2=C(C)[C@@H](OC(=O)[C@H](O)[C@H](Cc3ccccc3)NC(=O)OC(C)(C)C)C[C@@](O)([C@@H](OC(=O)c3ccccc3)[C@@H]3[C@]4(OC(C)=O)CO[C@@H]4C[C@H](O)[C@@]3(C)[C@H]1O)C2(C)C`, the IC50 in the assay on HT-29, with P388, in the assay with B16-F10 and with A549 was greater than 0.1 µg/mL each time. Besides, in assay [1], the Ratio was greater than 17.1.
On to `CCCC[C@@H](NC(=O)OC(C)(C)C)[C@@H](O)C(=O)O[C@H]1C[C@@]2(O)[C@@H](OC(=O)c3ccccc3)[C@@H]3[C@]4(OC(C)=O)CO[C@@H]4C[C@H](O)[C@@]3(C)[C@@H](O)[C@H](OC(C)=O)C(=C1C)C2(C)C`, for which the IC50 is 0.067 µg/mL (≈ 0.0805 µM) in the assay on HT-29, greater than 0.1 µg/mL in the assay with P388, greater than 0.1 µg/mL with B16-F10 and greater than 0.1 µg/mL in the assay with A549. The Ratio in assay [1] amounted to 9.74.
`COC[C@H](NC(=O)c1ccccc1)[C@@H](O)C(=O)O[C@H]1C[C@@]2(O)[C@@H](OC(=O)c3ccccc3)[C@@H]3[C@]4(OC(C)=O)CO[C@@H]4C[C@H](O)[C@@]3(C)[C@@H](O)[C@H](OC(C)=O)C(=C1C)C2(C)C`: the half-inhibitory concentration (IC50) with HT-29 is 0.079 µg/mL (≈ 0.0959 µM); with P388, greater than 0.1 µg/mL; in the assay with B16-F10, greater than 0.1 µg/mL; with A549, greater than 0.1 µg/mL. The Ratio in assay [1] came to 3.14.
As to `CC(=O)O[C@@H]1C2=C(C)[C@@H](OC(=O)[C@H](O)[C@@H](NC(=O)OC(C)(C)C)C(C)O)C[C@@](O)([C@@H](OC(=O)c3ccccc3)[C@@H]3[C@]4(OC(C)=O)CO[C@@H]4C[C@H](O)[C@@]3(C)[C@H]1O)C2(C)C` (single isomer, unassigned) [listing 2 of 2 here], in assay [1], the Ratio is 0.8.
Take `CCCCC[C@H](NC(=O)OC(C)(C)C)[C@@H](O)C(=O)O[C@H]1C[C@@]2(O)[C@@H](OC(=O)c3ccccc3)[C@@H]3[C@]4(OC(C)=O)CO[C@@H]4C[C@H](O)[C@@]3(C)[C@@H](O)[C@H](OC(C)=O)C(=C1C)C2(C)C`: the IC50 was found to be 0.016 µg/mL (≈ 0.0189 µM) in the assay on HT-29, 0.016 µg/mL (≈ 0.0189 µM) in the assay with P388, 0.014 µg/mL (≈ 0.0165 µM) in the assay with B16-F10 and 0.012 µg/mL (≈ 0.0142 µM) with A549. Further, the Ratio in assay [1] was found to be 2.
Take `CC(=O)O[C@@H]1C2=C(C)[C@@H](OC(=O)[C@H](O)[C@@H](NC(=O)c3ccccc3)c3ccccc3)C[C@@](O)([C@@H](OC(=O)c3ccccc3)[C@@H]3[C@]4(OC(C)=O)CO[C@@H]4C[C@H](O)[C@@]3(C)[C@H]1O)C2(C)C`: the half-maximal inhibitory concentration (IC50) is 0.08 µg/mL (≈ 0.0935 µM) in the assay on HT-29, 0.053 µg/mL (≈ 0.0619 µM) in the assay with P388, 0.025 µg/mL (≈ 0.0292 µM) in the assay with B16-F10 and 0.019 µg/mL (≈ 0.0222 µM) in the assay on A549. Further, the Ratio in assay [1] came to 0.86.
For the molecule `CC(=O)O[C@@H]1C2=C(C)[C@@H](OC(=O)[C@H](O)[C@@H](NC(=O)OC(C)(C)C)C3CCCCC3)C[C@@](O)([C@@H](OC(=O)c3ccccc3)[C@@H]3[C@]4(OC(C)=O)CO[C@@H]4C[C@H](O)[C@@]3(C)[C@H]1O)C2(C)C`, the half-maximal inhibitory concentration (IC50) turned out to be 0.005 µg/mL (≈ 0.00583 µM) in the assay with HT-29, 0.014 µg/mL (≈ 0.0163 µM) in the assay with P388, 0.0057 µg/mL (≈ 0.00664 µM) with B16-F10 and 0.0065 µg/mL (≈ 0.00758 µM) with A549. Further, the Ratio in assay [1] came to 0.57.
Take `CC(=O)O[C@@H]1C2=C(C)[C@@H](OC(=O)[C@H](O)[C@@H](NC(=O)OC(C)(C)C)c3cscn3)C[C@@](O)([C@@H](OC(=O)c3ccccc3)[C@@H]3[C@]4(OC(C)=O)CO[C@@H]4C[C@H](O)[C@@]3(C)[C@H]1O)C2(C)C`: the concentration for half-maximal inhibition (IC50) with HT-29 stood at 0.00092 µg/mL (≈ 0.00107 µM); in the assay with P388, 0.0014 µg/mL (≈ 0.00163 µM); in the assay with B16-F10 it was 0.0003 µg/mL (≈ 0.000349 µM); with A549, 0.0063 µg/mL (≈ 0.00733 µM). The Ratio in assay [1] was found to be 1.36.
For `CCCC[C@H](NC(=O)OC(C)(C)C)[C@@H](O)C(=O)O[C@H]1C[C@@]2(O)[C@@H](OC(=O)c3ccccc3)[C@@H]3[C@]4(OC(C)=O)CO[C@@H]4C[C@H](O)[C@@]3(C)[C@@H](O)[C@H](OC(C)=O)C(=C1C)C2(C)C`, in that order: 0.0088 µg/mL (≈ 0.0106 µM), 0.018 µg/mL (≈ 0.0216 µM), 0.0097 µg/mL (≈ 0.0117 µM), 0.0095 µg/mL (≈ 0.0114 µM) and 2.15.
